CDK5 p35 inh – inhibitors of human CDK5/p35 kinase, primary screen, biochemical, single concentration | inhibition, % at 10 µM | AID 488839, 2010 | 330,000 compounds, 0.01% hits | Recombinant CDK5/p35, ADP-Glo luminescence, 60 min | Cyclin-dependent kinase 5 (Homo sapiens) + Cyclin-dependent kinase 5 activator 1 (Homo …;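 active = highest replicate inhibition of at least 50% and at least 75% of replicates reaching 50%; inconclusive = only one of the two criteria met; inactive = both criteria failed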;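 also: plate controls were DMSO neutral control for no effect and GW8510 at 10 µM for full effect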
Target sequence (Q00535 whole entry, looked up): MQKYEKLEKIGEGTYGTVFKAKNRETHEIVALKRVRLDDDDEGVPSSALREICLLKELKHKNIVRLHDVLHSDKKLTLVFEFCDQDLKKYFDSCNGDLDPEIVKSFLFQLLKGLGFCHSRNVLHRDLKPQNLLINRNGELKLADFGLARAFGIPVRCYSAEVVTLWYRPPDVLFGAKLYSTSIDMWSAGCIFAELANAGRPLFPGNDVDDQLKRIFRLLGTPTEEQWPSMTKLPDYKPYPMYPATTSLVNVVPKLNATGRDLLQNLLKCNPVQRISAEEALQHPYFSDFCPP
Target sequence (Q15078 whole entry, looked up): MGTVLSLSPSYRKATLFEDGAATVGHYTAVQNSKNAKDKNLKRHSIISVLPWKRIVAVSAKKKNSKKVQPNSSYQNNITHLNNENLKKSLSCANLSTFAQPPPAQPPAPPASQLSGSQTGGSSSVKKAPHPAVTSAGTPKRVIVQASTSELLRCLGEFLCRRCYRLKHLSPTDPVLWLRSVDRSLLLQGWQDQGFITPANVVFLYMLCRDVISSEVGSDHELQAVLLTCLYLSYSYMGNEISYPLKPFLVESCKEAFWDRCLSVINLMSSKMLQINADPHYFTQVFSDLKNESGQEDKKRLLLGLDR
Env fusion inh – inhibitors of HIV-1 Env-driven cell-cell fusion, primary screen, HeLa-JRFL effector, CEM21 target cells, luciferase | inhibition, % at 12.3 µM | 360,000 compounds, 1.1% hits | AID 651610, 2012;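 active = mean replicate inhibition score of at least 50 and every replicate individually at or above 50; inconclusive = only one of the two criteria met; inactive = mean below 50 and not all replicates reaching 50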;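 also: 0% = plate neutral controls and 100% = maraviroc near 300 nM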
dFosB activator – activators of delta FosB homodimer, primary screen, biochemical, fluorescence polarization, TAMRA-CDK5 oligo, single point. activation, % at 25 µM. purified delta FosB; percent of positive-control signal above neutral wells. AID 493131, 2011. Protein FosB (Mus musculus), P13346. 340,000 compounds, 0.99% hits;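 active = mean activation above about 17%, with every replicate also reaching it, limit read from the data, passing the limit was not always enough; inconclusive = only one of the two conditions met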
Cneo AK release – Cryptococcus neoformans cell lysis inducers, primary screen, AK release luminescence, single concentration. lysis activity, % at 15 µM. AID 651654, 2012. 360,000 compounds, 0.2% hits. C. neoformans lysis, adenylate kinase release luminescence, 4 h; normalised: neutral wells 0, clomiphene wells 100;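 active = mean lysis activity across replicates of at least 80%, whatever share of replicates individually reach that level; inactive = mean lysis activity below 80%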
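Assay system: Cryptococcus neoformans yeast cells / Dosing: single-point compound dose / Timing: 4 h at 37 °C static, read 1 h later / Measured by: luminescence of released adenylate kinase using an AK detection reagent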
PAX8 reporter – inhibitors of PAX8-driven TPO luciferase reporter, primary screen, RMG-I cells, single concentration; inhibition, % at 12.6 µM; 360,000 compounds, 1.2% hits; SteadyGlo, 24 h;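 active = mean replicate inhibition at least 60% with every replicate also reaching 60%; inconclusive = only one of the two criteria is met; inactive = mean below 60% and not all replicates reaching 60%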;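 also: luciferase light reporting Pax8 driven TPO promoter activity; plate controls were median of neutral control wells for no effect and mitoxantrone controls for full effect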
INS-1E GSIS act – GLuc luminescence reporter in INS-1E cells, primary screen for activators of glucose-dependent secretion of insulin. INS-1E GLuc reporter insulin secretion, 2-3 h. activation, % at 16.6 µM. 370,000 compounds, 0.61% hits;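 active = lowest replicate activation of at least 40%, so every replicate reaches that level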;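 also: 0% = median of neutral control wells and 100% = median of IBMX positive control wells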
An asterisk follows results filed as active; ? = inconclusive; · = not tested or not shown; ! = a repeat was not active; [ ] = another dose, or the depositor's remark. The list is not random: actives were taken first. Their share in the collection is about 2.9%.

SMILES	CDK5 p35 inh	Env fusion inh	dFosB activator	Cneo AK release	PAX8 reporter	INS-1E GSIS act
COc1ccc(S(=O)(=O)Nc2ccc3c(c2)C(=O)N([C@H](C)CO)C[C@@H](C)[C@H](CN(C)Cc2ccc(Cl)c(Cl)c2)OCCCC[C@@H](C)O3)cc1	·	19[16.7 µM]	·	30	66*	-18
C[C@@H]1CCCCO[C@@H](CN(C)S(=O)(=O)c2ccc(Cl)cc2)[C@H](C)CN([C@H](C)CO)C(=O)c2cc(NS(C)(=O)=O)ccc2O1	·	0[16.7 µM]	·	3	16	-2
O=C1C=C(NCc2ccco2)CCC1	-2	·	-5	1	·	5
COCC(=O)Nc1ccc2c(c1)C(=O)N(C)C[C@H](OC)[C@@H](C)CN(C(=O)c1ccccc1)[C@@H](C)CO2	·	-7[16.7 µM]	·	95*	4	-8
Cn1cccc1C(=O)NC(=O)COC(=O)c1ccc(S(C)(=O)=O)c([N+](=O)[O-])c1	1	·	-17	0	·	·
Cc1ccccc1-c1ccc([C@H]2[C@@H](CO)N3CCCCN(S(=O)(=O)c4cn(C)cn4)C[C@@H]23)cc1	·	·	·	-1	24	-13
Cc1cccc(CSc2nnnn2-c2ccccc2)c1	0	·	4	·	·	-16
Clc1cncc(Cl)c1N/N=C/c1ccncc1	52*	18	-22	3	-2	8
CCOc1ccc(C(=O)Nc2ccc(N3CCCC3)cc2)cc1	-2	·	22*	·	·	·
C[C@H](CO)N1C[C@H](C)[C@H](CN(C)Cc2ccccc2)OCCCC[C@H](C)Oc2ccc(NC(=O)Nc3ccc(F)cc3)cc2C1=O	·	56*[16.7 µM]	·	8	33	-17
CC(=NNC(=S)N1CCN(C2CCCCCC2)CC1)c1ccccn1	0	3	-11	·	94*	12
COc1ccccc1-c1cc(NC=O)c2ncc(-c3ccc(S(C)(=O)=O)cc3)n2c1	·	-132	·	5	63*	·
NNC(=O)c1cccnc1Oc1ccccc1	1	-17	1	0	1	44*
C[C@@H]1CCCCO[C@H](CN(C)Cc2ccc(C(F)(F)F)cc2)[C@@H](C)CN([C@@H](C)CO)C(=O)c2cc(NS(=O)(=O)c3ccc(Cl)cc3)ccc2O1	·	21[16.7 µM]	·	3	113*	-30
C[C@H](CO)N1C[C@H](C)[C@@H](CN(C)Cc2ccc(Cl)c(Cl)c2)Oc2c(NS(=O)(=O)c3cccs3)cccc2C1=O	0	62*!	-2	0	-1	-22
C[C@H]1CN([C@@H](C)CO)C(=O)c2cccc(NC(=O)Nc3ccc(C(F)(F)F)cc3)c2O[C@H]1CN(C)Cc1ccc(C(F)(F)F)cc1	·	-7[16.7 µM]	·	-1	-2	-12
Cc1ccc(-c2ccc([C@@H]3[C@@H]4CN(Cc5ccccc5F)C[C@H]3N4)cc2)cc1	·	·	·	·	89*	83*
COCC(=O)N1CCC2(CC1)CN(S(C)(=O)=O)[C@H](CO)c1c2c2ccc(OC)cc2n1C	·	·	·	·	·	4
CO[C@H]1CN(C)C(=O)c2cc(NC(=O)c3cc(C)on3)ccc2OC[C@H](C)NC[C@H]1C	·	-11[16.7 µM]	·	-3	-3	11
O=C(Cc1ccccc1)N1C[C@H]2[C@@H](c3ccccc31)[C@H](CO)N2C(=O)C1CCCC1	·	·	·	-2	7	-6
O=C(C[C@H]1CC[C@H]2[C@@H](COC[C@H](O)CN2Cc2ccc(F)cc2)O1)NCc1ccccc1Cl	·	·	·	-3	20	-36
CN(C)CC(=O)Nc1ccc2c(c1)[C@@H]1C[C@@H](CC(=O)NCc3cccc(F)c3)O[C@H](CO)[C@@H]1O2	·	2[16.7 µM]	·	0	-3	-2
Cc1onc(-c2ccccc2)c1C(=O)OCCOc1cccc(Cl)c1	1	75*	-5	10	27	14
CN(C)CC(=O)N1CC(=O)N2[C@H](CO)[C@@H](c3ccc(/C=C/c4ccccc4)cc3)[C@H]2C1	·	·	·	·	-57	22

Compound activity from PubChem BioAssay.
